Experimental findings from ChEMBL document CHEMBL4364291, “Benzylideneacetone Derivatives Inhibit Osteoclastogenesis and Activate Osteoblastogenesis Independently Based on Specific Structure-Activity Relationship” (J Med Chem, 2019) are described below.

One may read the inhibition as the percentage by which the read-out fell short of the control.

In series [1] the test system is BMDM. In words: Inhibition of M-CSF/RANKL-induced osteoclast differentiation in C57BL/6 mouse bone marrow macrophages co-cultured with mouse MC3T3-E1 at 10 uM measured on day 7. In kind it is functional, cell-based.
The nature of series [2]: Inhibition of M-CSF/RANKL-induced osteoclast differentiation in C57BL/6 mouse bone marrow macrophage assessed as reduction in multinucleated TRAP+ cells at 10 uM incubated for 6 days with fresh media replacement on day 3 and measured on day 6 by TRAP staining-based microscopic analysis relative to control. Particulars: C57BL/6, BMDM. In kind it is functional. In a few lines: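 BMM came from femur and tibia marrow of 5–8-week-old male C57BL/6 mice and were purified over lymphocyte separation medium. Cells, 1 × 10^5 per well, were grown in α-MEM/10% FBS with M-CSF (60 ng/mL) and RANKL (150 ng/mL) for 6 d, medium changed day 3. Compound range was 0.01−100 μM. TRAP+ multinucleated cells were counted on day 6.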

The test system of series [3] is MC3T3-E1. Description: Induction of osteoblast differentiation in ascorbic acid/beta-glycerophosphate-induced mouse MC3T3-E1 cells assessed as increase in RUNX2 expression at 50 uM after 14 days by Western blot analysis relative to control. In kind it is functional. In a few lines: (§1)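 MC3T3-E1 cells were induced with osteoblast differentiation factors, with or without 50 μM compound, for 21 d. Cells were harvested at 7, 14 and 21 d and RUNX2 was quantified by Western blot against untreated differentiated cells. The negative control lacked differentiation factors. Values are mean ± SD of three independent experiments.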
Background: In western blotting, separated proteins are transferred to a membrane and probed.

In series [4] the test system is MC3T3-E1. Description: Induction of osteoblast differentiation in mouse MC3T3-E1 cells assessed as increase in osteocalcin expression at 50 uM after 7 days by Western blot analysis relative to control. The series is classed as functional. Summed up: (§2)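 MC3T3-E1 cells were differentiated with osteoblast differentiation factors, with or without 50 μM compound, for 21 d. The negative control lacked differentiation factors. Osteocalcin in culture medium was measured by Western blot at 7, 14 and 21 d. Values are mean ± SD of three independent experiments.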

For series [5], the system named is MC3T3-E1. In words: Induction of osteoblast differentiation in mouse MC3T3-E1 cells assessed as increase in osteocalcin expression at 50 uM after 21 days by Western blot analysis relative to control. In kind it is functional. Summed up: as §2
The subject of another series is PC-3. Description: Antiproliferative activity against human PC3 cells after 24 hrs by MTT assay. In kind it is functional. As to conditions: PC-3, 24 h, read-out: LD50 (the source's name). Summed up:
(§3)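 Cells were maintained in DMEM at 37 °C under 5% CO2. Growth and survival were estimated by MTT assay, and the value is reported as LD50.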
For orientation: Formazan colour is commonly taken as a measure of viable cells.

Series [6] relates to BMDM. Description: Inhibition of RANKL-induced osteoclastogenesis in C57BL/6 mouse bone marrow macrophages assessed as effect on NFATc1 expression at 10 uM measured over 5 days by Western blot analysis. The series is classed as functional, cell-based. Summed up: (§4)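 C57BL/6 BMM were grown with M-CSF plus RANKL over the course of osteoclastogenesis, treated at 0.5 or 10 μM. NF-κB and NFATc1 were followed by Western blot. The negative control was M-CSF only.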

The test system of series [7] is MC3T3-E1. Description: Induction of osteoblast differentiation in mouse ascorbic acid/beta-glycerophosphate-induced MC3T3-E1 cells assessed as increase in RUNX2 expression at 50 uM after 21 days by Western blot analysis relative to control. The series is classed as functional. Summed up: as §1
In series [8] the test system is BMDM. In words: Inhibition of M-CSF/RANKL-induced osteoclast differentiation in C57BL/6 mouse bone marrow macrophages co-cultured with mouse MC3T3-E1 at 10 uM measured on day 21. The series is classed as functional, cell-based.
Series [9] concerns MC3T3-E1. In words: Induction of osteoblast differentiation in mouse MC3T3-E1 cells co-cultured with C57BL/6 mouse bone marrow macrophages assessed as activation of ALP production at 10 uM measured on day 14 relative to control. In kind it is functional. In a few lines: (§5)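 MC3T3-E1 cells were cocultured with C57BL/6 BMM in differentiation factors for both cell types, with 10 μM compound, and grown for 21 d. ALP production was measured at 7, 14 and 21 d after coculture induction, relative to untreated cells.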

Series [10] concerns MC3T3-E1. Description: Induction of osteoblast differentiation in ascorbic acid/beta-glycerophosphate-induced mouse MC3T3-E1 cells assessed as increase in RUNX2 expression at 50 uM after 7 days by Western blot analysis relative to control. In kind it is functional. In a few lines:
as §1

Series [11] has as its system MC3T3-E1. Description: Induction of osteoblast differentiation in mouse MC3T3-E1 cells co-cultured with C57BL/6 mouse bone marrow macrophages assessed as activation of ALP production at 10 uM measured on day 21 relative to control. In kind it is functional. Summed up:
as §5

The subject of series [12] is MC3T3-E1. Description: Induction of osteoblast differentiation in ascorbic acid/beta-glycerophosphate-induced mouse MC3T3-E1 cells co-cultured with C57BL/6 mouse bone marrow macrophages assessed as increase in osteocalcin expression at 10 uM measured on day 7 by Western blot analysis. The series is classed as functional, cell-based. Summed up: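 MC3T3-E1 and C57BL/6 BMM cocultures were given osteoblast plus osteoclast differentiation factors, with or without 10 μM compound, for 21 d. The negative control had M-CSF only. Osteocalcin in culture medium was quantified by Western blot at 7, 14 and 21 d.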

The subject of series [13] is MC3T3-E1. Description: Induction of osteoblast differentiation in mouse MC3T3-E1 cells assessed as increase in osteocalcin expression at 50 uM after 14 days by Western blot analysis relative to control. In kind it is functional. In a few lines: as §2
Series [14] in a line: Cytotoxicity against mouse NIH/3T3 cells after 24 hrs by MTT assay. The series is classed as cell-based, NIH3T3. As to conditions: read-out: LD50. In a few lines:
as §3

The next series deals with T-24. Description: Antiproliferative activity against human T24 cells after 24 hrs by MTT assay. The series is classed as functional. As to conditions: T-24, 24 h, read-out: LD50 (the source's name).
The test system of series [15] is Mus musculus. Description: Antiosteoporotic activity in ddY mouse model of OVX-induced osteoporosis assessed as increase in ratio of bone volume/trabecular volume in femur bone at 1 mg/kg, po administered once daily via gavage for 4 weeks by microcomputed tomographic analysis. In kind it is functional, organism-based. Summed up: (§6)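 Female ddY mice were ovariectomized. Oral gavage began 1 week after surgery and ran once daily for 28 d. Vehicle was 300 μL PBS containing 0.5% (v/v) DMSO, also given to sham and OVX controls. Mice were then euthanized and femur and tibia fixed for CT imaging. Values are mean ± SD of four mice.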

A short description of series [16]: Potency index, ratio of alendronate IC50 to test compound IC50 for inhibition of M-CSF/RANKL-induced osteoclast differentiation in C57BL/6 mouse bone marrow macrophages by measuring decrease in multinucleated TRAP+ cells incubated for 6 days with fresh media replacement on day 3 and measured on day 6 by TRAP staining-based microscopic analysis. The series is classed as functional, BMDM.

Series [17] has as its system Mus musculus. Description: Antiosteoporotic activity in ddY mouse model of OVX-induced osteoporosis assessed as increase in trabecular thickness in femur bone at 1 mg/kg, po administered once daily via gavage for 4 weeks by microcomputed tomographic analysis. In kind it is functional, organism-based. In a few lines:
as §6

Series [18] has as its system Mus musculus. In words: Antiosteoporotic activity in ddY mouse model of OVX-induced osteoporosis assessed as increase in cross-sectional thickness in femur bone at 1 mg/kg, po administered once daily via gavage for 4 weeks by microcomputed tomographic analysis. The series is classed as functional, organism-based. Summed up:
as §6

Series [19] deals with BMDM. Description: Inhibition of RANKL-induced osteoclastogenesis in C57BL/6 mouse bone marrow macrophages assessed as increase in NFkappaB expression at 0.5 uM measured over 5 days by Western blot analysis. The series is classed as functional, cell-based. Summed up:
as §4

Series [20] concerns BMDM. Description: Suppression of NFATc1 expression in M-CSF induced C57BL/6 mouse bone marrow macrophages at 0.5 uM measured over 5 days by Western blot analysis. In kind it is functional, cell-based. Summed up:
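C57BL/6 BMM were kept proliferating with M-CSF in the absence of RANKL and treated with compound (0.5 or 10 μM). NFATc1 expression was followed over the culture period by Western blot.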

Active and inactive are the calls of the source. No cut-off for these calls is given here. Bounds are passed on as bounds.

In the case of `CC(=O)/C=C/c1ccc(O)c(O)c1`, the inhibition result with BMDM [1] and in the series on BMDM [8] was “Active” in each case. For the same compound, the inhibition at 10 µM in [2] was found to be 100%. In addition, the “fold change (FC)” value was found to be 1.4 in the series on MC3T3-E1 [3]; 1.8 with MC3T3-E1 [4]; 2 in the series on MC3T3-E1 [5]; 3.2 in the series on MC3T3-E1 [7]; 1.7 in the series with MC3T3-E1 [10]; 4.1 with MC3T3-E1 [13]. Besides, the CC50 in the series with PC-3 worked out at 66 µM. For the same compound, the inhibition entry in the series with BMDM [6] was “inactive”. For the same compound, the values for the Activity with MC3T3-E1 [9] and with MC3T3-E1 [11] were 110% and 100%, respectively. Besides, the result in the series with MC3T3-E1 [12] was Active. Moreover, the CC50 at 24 h in [14] was above 5 mM.
Turning to `COc1ccc(/C=C/C(C)=O)cc1O`, the CC50 with T-24 worked out at 180 µM. Further, the result in the series with Mus musculus [15], in the series on Mus musculus [17], in the series with Mus musculus [18] and in the series on BMDM [20] was Active. Also, in series [16], the “Ratio IC50” value was determined as 30. In addition, the inhibition entry in the series on BMDM [19] was “Active”.
